Assay results reported in ChEMBL document CHEMBL3351961, “In vitro antitumor activity evaluation of some 1,2,4-triazine derivatives bearing piperazine amide moiety against breast cancer cells” (Bioorg Med Chem, 2014).
Active and inactive are the calls of the source. The rule behind the calls is not given here.

Experiments:
[1] = system: MCF7; experiment: Cytotoxicity against human MCF7 cells after 24 hrs by MTT assay; assay type: functional, cell-based; details: MCF7, 24 h, in the assay text read “XTT assay” for “MTT assay”
How it was run: (§1)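 Cells grown in RPMI with fetal calf serum, penicillin/streptomycin, 37 °C, 5% CO2. Seeded 2 × 10^4 cells/well, then 24 h. Medium replaced with compound at 3.9–500 µg/ml (DMSO stocks diluted in medium, final DMSO under 0.1%). XTT read-out of mitochondrial activity: 3 h at 37 °C, OD 480 nm (reference 680 nm). IC50 by non-linear regression; duplicate experiments; cisplatin positive control.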

[2] = Cytotoxicity against mouse NIH/3T3 cells after 24 hrs by MTT assay; assay type: cell-based; details: NIH3T3, 24 h, in the assay text read “XTT assay” for “MTT assay”; how it was run: as §1
[3] = system: MCF7; experiment: Inhibition of DNA synthesis in human MCF7 cells at 22.09 ug/ml after 48 hrs by 5-bromo-20-deoxy-uridine incorporation method; assay type: functional; details: MCF7, 48 h
How it was run: (§2)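 MCF-7 seeded at 2 × 10^4 cells/well and exposed to compound for 48 h at the stated concentration. BrdU added for 2 h at 37 °C, then anti-BrdU-POD for 90 min, PBS washes and colorimetric substrate. Inhibition taken relative to untreated control absorbance (set as 0%). Means of two independent experiments ± SD of four wells.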

[4] = system: MCF7; experiment: Inhibition of DNA synthesis in human MCF7 cells at 44.18 ug/ml after 48 hrs by 5-bromo-20-deoxy-uridine incorporation method; assay type: functional; details: MCF7, 48 h; how it was run: as §2
[5] = system: MCF7; experiment: Induction of apoptosis in human MCF7 cells assessed as viable cells level at cytotoxic IC50 level after 24 hrs by Annexin V/PI dual staining based flow cytometry (reference value: 94.36 %); assay type: functional
[6] = system: MCF7; experiment: Induction of apoptosis in human MCF7 cells assessed as early apoptotic cells level at cytotoxic IC50 level after 24 hrs by Annexin V/PI dual staining based flow cytometry (reference value: 0.46%); assay type: functional
[7] = system: MCF7; experiment: Induction of apoptosis in human MCF7 cells assessed as late apoptotic cells level at cytotoxic IC50 level after 24 hrs by Annexin V/PI dual staining based flow cytometry (reference value: 1.52 %); assay type: functional
[8] = system: MCF7; experiment: Induction of apoptosis in human MCF7 cells assessed as necrotic cells level at cytotoxic IC50 level after 24 hrs by Annexin V/PI dual staining based flow cytometry (reference value: 3.66 %); assay type: functional
[9] = system: MCF7; experiment: Inhibition of DNA synthesis in human MCF7 cells at 0.5 times cytotoxic IC50 level after 48 hrs by 5-bromo-20-deoxy-uridine incorporation method; assay type: functional
How it was run: (§3)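 BrdU ELISA on MCF-7 seeded at 2 × 10^4 cells/well. Compounds given at IC50/2, IC50 and 2 × IC50 (from the XTT assay) for 24 h or 48 h. BrdU added for 2 h at 37 °C, then anti-BrdU-POD for 90 min, three PBS washes and colorimetric substrate. Untreated control absorbance set as 0% inhibition. Means of two independent experiments ± SD of four wells; cisplatin positive control.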

[10] = system: MCF7; experiment: Inhibition of DNA synthesis in human MCF7 cells at cytotoxic IC50 level after 48 hrs by 5-bromo-20-deoxy-uridine incorporation method; assay type: functional; how it was run: as §3
[11] = system: MCF7; experiment: Inhibition of DNA synthesis in human MCF7 cells at 2 times cytotoxic IC50 level after 48 hrs by 5-bromo-20-deoxy-uridine incorporation method; assay type: functional; how it was run: as §3
[12] = system: MCF7; experiment: Inhibition of DNA synthesis in human MCF7 cells at 0.5 times cytotoxic IC50 level after 24 hrs by 5-bromo-20-deoxy-uridine incorporation method; assay type: functional; how it was run: as §3
[13] = system: MCF7; experiment: Inhibition of DNA synthesis in human MCF7 cells at cytotoxic IC50 level after 24 hrs by 5-bromo-20-deoxy-uridine incorporation method; assay type: functional; how it was run: as §3
[14] = system: MCF7; experiment: Inhibition of DNA synthesis in human MCF7 cells at 2 times cytotoxic IC50 level after 24 hrs by 5-bromo-20-deoxy-uridine incorporation method; assay type: functional; how it was run: as §3
[15] = system: MCF7; experiment: Inhibition of DNA synthesis in human MCF7 cells at 15.32 ug/ml after 48 hrs by 5-bromo-20-deoxy-uridine incorporation method; assay type: functional; details: MCF7, 48 h; how it was run: as §2
[16] = system: MCF7; experiment: Inhibition of DNA synthesis in human MCF7 cells at 30.63 ug/ml after 48 hrs by 5-bromo-20-deoxy-uridine incorporation method; assay type: functional; details: MCF7, 48 h; how it was run: as §2
[17] = system: MCF7; experiment: Inhibition of DNA synthesis in human MCF7 cells at 61.26 ug/ml after 48 hrs by 5-bromo-20-deoxy-uridine incorporation method; assay type: functional; details: MCF7, 48 h; how it was run: as §2

O=C(CN1CCN(c2ccc([N+](=O)[O-])cc2)CC1)N1CCN(c2nnc(-c3ccccc3)c(-c3ccccc3)n2)CC1
IC50 [1]: > 886 µM | IC50 [2]: > 886 µM

Cc1ccc(-c2nnc(N3CCN(C(=O)CN4CCN(c5ccccc5)CC4)CC3)nc2-c2ccc(C)cc2)cc1
IC50 [1]: 914 µM | IC50 [2]: > 914 µM

COc1ccccc1N1CCN(CC(=O)N2CCN(c3nnc(-c4ccc(C)cc4)c(-c4ccc(C)cc4)n3)CC2)CC1
IC50 [1]: 59.4 µM | IC50 [2]: 133 µM | inhibition at 22.09 µg/mL [3]: 78.5% | inhibition at 44.18 µg/mL [4]: 78.7% | Activity [5]: 63.4% | Activity [6]: 2.6% | Activity [7]: 5.8% | Activity [8]: 28.2%

Cc1ccc(-c2nnc(N3CCN(C(=O)CN4CCN(c5ccc(Cl)cc5)CC4)CC3)nc2-c2ccc(C)cc2)cc1
IC50 [1]: 660 µM | IC50 [2]: 567 µM

COc1ccc(-c2nnc(N3CCN(C(=O)CN4CCN(c5ccccc5Cl)CC4)CC3)nc2-c2ccc(OC)cc2)cc1
IC50 [1]: > 814 µM | IC50 [2]: > 814 µM

O=C(CN1CCN(c2ccc(Cl)cc2)CC1)N1CCN(c2nnc(-c3ccccc3)c(-c3ccccc3)n2)CC1
IC50 [1]: 56.3 µM | IC50 [2]: 113 µM | inhibition (INH) [9]: 24.98% | inhibition (INH) [10]: 52.05% | inhibition (INH) [11]: 62.34% | Activity [5]: 76.4% | Activity [6]: 2.1% | Activity [7]: 10.3% | Activity [8]: 11.2%

O=C(CN1CCN(c2cccc(Cl)c2)CC1)N1CCN(c2nnc(-c3ccc(Cl)cc3)c(-c3ccc(Cl)cc3)n2)CC1
IC50 [1]: > 803 µM | IC50 [2]: > 803 µM

COc1ccc(-c2nnc(N3CCN(C(=O)CN4CCN(c5cccc(OC)c5)CC4)CC3)nc2-c2ccc(OC)cc2)cc1
IC50 [1]: > 821 µM | IC50 [2]: > 821 µM

COc1cccc(N2CCN(CC(=O)N3CCN(c4nnc(-c5ccccc5)c(-c5ccccc5)n4)CC3)CC2)c1
IC50 [1]: > 911 µM | IC50 [2]: 361 µM

COc1ccccc1N1CCN(CC(=O)N2CCN(c3nnc(-c4ccc(Cl)cc4)c(-c4ccc(Cl)cc4)n3)CC2)CC1
IC50 [1]: 330 µM | IC50 [2]: 404 µM

COc1ccc(-c2nnc(N3CCN(C(=O)CN4CCN(c5cccc(Cl)c5)CC4)CC3)nc2-c2ccc(OC)cc2)cc1
IC50 [1]: > 814 µM | IC50 [2]: > 814 µM

COc1ccc(-c2nnc(N3CCN(C(=O)CN4CCN(c5ccc(Cl)cc5)CC4)CC3)nc2-c2ccc(OC)cc2)cc1
IC50 [1]: 607 µM | IC50 [2]: > 814 µM

O=C(CN1CCN(c2ccccc2Cl)CC1)N1CCN(c2nnc(-c3ccccc3)c(-c3ccccc3)n2)CC1
IC50 [1]: 263 µM | IC50 [2]: 350 µM

Cc1ccc(-c2nnc(N3CCN(C(=O)CN4CCN(c5ccccc5Cl)CC4)CC3)nc2-c2ccc(C)cc2)cc1
IC50 [1]: 859 µM | IC50 [2]: > 859 µM

O=C(CN1CCN(c2cccc(Cl)c2)CC1)N1CCN(c2nnc(-c3ccccc3)c(-c3ccccc3)n2)CC1
IC50 [1]: 56.3 µM | IC50 [2]: 178 µM | inhibition (INH) [12]: 26.06% | inhibition (INH) [13]: 31.36% | inhibition (INH) [14]: 41.48% | inhibition (INH) [9]: 56.59% | inhibition (INH) [10]: 61.16% | inhibition (INH) [11]: 70.18% | Activity [5]: 76.9% | Activity [6]: 2.2% | Activity [7]: 9.4% | Activity [8]: 11.5%

O=C(CN1CCN(c2ccc(Cl)cc2)CC1)N1CCN(c2nnc(-c3ccc(Cl)cc3)c(-c3ccc(Cl)cc3)n2)CC1
IC50 [1]: > 803 µM | IC50 [2]: > 803 µM

COc1cccc(N2CCN(CC(=O)N3CCN(c4nnc(-c5ccc(C)cc5)c(-c5ccc(C)cc5)n4)CC3)CC2)c1
IC50 [1]: 867 µM | IC50 [2]: > 866 µM

O=C(CN1CCN(c2ccccc2Cl)CC1)N1CCN(c2nnc(-c3ccc(Cl)cc3)c(-c3ccc(Cl)cc3)n2)CC1
IC50 [1]: 396 µM | IC50 [2]: > 803 µM

COc1ccc(N2CCN(CC(=O)N3CCN(c4nnc(-c5ccc(Cl)cc5)c(-c5ccc(Cl)cc5)n4)CC3)CC2)cc1
IC50 [1]: > 809 µM | IC50 [2]: > 809 µM

O=C(CN1CCN(c2ccccc2)CC1)N1CCN(c2nnc(-c3ccccc3)c(-c3ccccc3)n2)CC1
IC50 [1]: > 963 µM | IC50 [2]: > 963 µM

COc1cccc(N2CCN(CC(=O)N3CCN(c4nnc(-c5ccc(Cl)cc5)c(-c5ccc(Cl)cc5)n4)CC3)CC2)c1
IC50 [1]: 149 µM | IC50 [2]: 202 µM | Activity [5]: 71.3% | Activity [6]: 0.9% | Activity [7]: 3.3% | Activity [8]: 24.5%

O=C(CN1CCN(c2ccccc2)CC1)N1CCN(c2nnc(-c3ccc(Cl)cc3)c(-c3ccc(Cl)cc3)n2)CC1
IC50 [1]: > 850 µM | IC50 [2]: > 850 µM

COc1ccc(N2CCN(CC(=O)N3CCN(c4nnc(-c5ccccc5)c(-c5ccccc5)n4)CC3)CC2)cc1
IC50 [1]: > 911 µM | IC50 [2]: > 911 µM

COc1ccc(-c2nnc(N3CCN(C(=O)CN4CCN(c5ccccc5)CC4)CC3)nc2-c2ccc(OC)cc2)cc1
IC50 [1]: > 864 µM | IC50 [2]: > 864 µM

COc1ccc(-c2nnc(N3CCN(C(=O)CN4CCN(c5ccc(OC)cc5)CC4)CC3)nc2-c2ccc(OC)cc2)cc1
IC50 [1]: > 821 µM | IC50 [2]: > 821 µM

COc1ccc(-c2nnc(N3CCN(C(=O)CN4CCN(c5ccccc5OC)CC4)CC3)nc2-c2ccc(OC)cc2)cc1
IC50 [1]: > 821 µM | IC50 [2]: > 821 µM

Cc1ccc(-c2nnc(N3CCN(C(=O)CN4CCN(c5cccc(Cl)c5)CC4)CC3)nc2-c2ccc(C)cc2)cc1
IC50 [1]: 797 µM | IC50 [2]: 859 µM

Cc1ccc(-c2nnc(N3CCN(C(=O)CN4CCN(c5ccc([N+](=O)[O-])cc5)CC4)CC3)nc2-c2ccc(C)cc2)cc1
IC50 [1]: 845 µM | IC50 [2]: > 845 µM

COc1ccc(-c2nnc(N3CCN(C(=O)CN4CCN(c5ccc([N+](=O)[O-])cc5)CC4)CC3)nc2-c2ccc(OC)cc2)cc1
IC50 [1]: > 801 µM | IC50 [2]: > 801 µM

COc1ccc(N2CCN(CC(=O)N3CCN(c4nnc(-c5ccc(C)cc5)c(-c5ccc(C)cc5)n4)CC3)CC2)cc1
IC50 [1]: 53 µM | IC50 [2]: 116 µM | inhibition (INH) [12]: 56.94% | inhibition (INH) [13]: 77.82% | inhibition (INH) [14]: 88.52% | inhibition at 15.32 µg/mL [15]: 76.7% | inhibition at 30.63 µg/mL [16]: 86% | inhibition at 61.26 µg/mL [17]: 88.9% | Activity [5]: 66.5% | Activity [6]: 0.6% | Activity [7]: 6.2% | Activity [8]: 26.7%

COc1ccccc1N1CCN(CC(=O)N2CCN(c3nnc(-c4ccccc4)c(-c4ccccc4)n3)CC2)CC1
IC50 [1]: 167 µM | IC50 [2]: 444 µM | inhibition (INH) [12]: 22.44% | inhibition (INH) [13]: 76.35% | inhibition (INH) [14]: 81.61% | inhibition [9]: Active | inhibition [10]: Active | inhibition [11]: Active | Activity [5]: 82.5% | Activity [6]: 0% | Activity [7]: 0.4% | Activity [8]: 17.1%

O=C(CN1CCN(c2ccc([N+](=O)[O-])cc2)CC1)N1CCN(c2nnc(-c3ccc(Cl)cc3)c(-c3ccc(Cl)cc3)n2)CC1
IC50 [1]: > 790 µM | IC50 [2]: > 790 µM
